{"data": "Results of several laboratories", "note": "Lines come from different studies, so protocols differ."}
{"SMILES": "C=CC(=O)NC1CCN(c2ncc3ncnc(Nc4ccc(Oc5ccc6c(c5)ncn6C)c(C)c4)c3n2)CC1", "tested on": "Panc1005", "assay": "cell growth or viability", "endpoint": "EC50", "result": "0.0396 µM"}
{"SMILES": "COC1=CC(=O)c2ccccc2C1=O", "tested on": "Candida tropicalis", "assay": "microbial growth, broth dilution", "test system": "ATCC13803", "conditions": "24 h", "endpoint": "MIC", "result": "12.5 µg/mL"}
{"SMILES": "NNC(=O)c1ccncc1", "tested on": "Mycolicibacterium smegmatis", "assay": "microbial growth, broth dilution", "test system": "ATCC700084", "endpoint": "MIC", "result": "117 µM"}
{"SMILES": "Cc1c(C(=O)O)ccc2c3n(nc12)[C@@H]1[C@H](C3)N(CC2CC2)[C@@]2(C(=O)Nc3cc(Cl)ccc32)[C@H]1c1cccc(Cl)c1F", "tested on": "UACC-812", "assay": "cell growth or viability", "endpoint": "GI50", "result": "0.00119 µM"}
{"SMILES": "C[C@@H]1[C@H](O)[C@@H](C)/C=C/C=C/C=C/C=C/C=C/C=C/C=C/[C@H](O[C@@H]2O[C@H](C)[C@@H](O)[C@H](N)[C@@H]2O)C[C@@H]2O[C@](O)(C[C@@H](O)C[C@@H](O)[C@H](O)CC[C@@H](O)C[C@@H](O)CC(=O)O[C@H]1C)C[C@H](O)[C@H]2C(=O)O", "tested on": "Candida tropicalis", "assay": "microbial growth, broth dilution", "test system": "ATCC13803", "conditions": "24 h", "endpoint": "MIC", "result": "4 µg/mL"}
{"SMILES": "COc1cc(Cc2cnc(N)nc2N)cc(OC)c1OC", "tested on": "Toxoplasma gondii", "assay": "parasite growth, fluorescence", "test system": "HS27", "conditions": "96 h, intracellular", "endpoint": "IC50", "result": "11.8 µg/mL"}
{"SMILES": "Cc1cc(/C=C/C#N)cc(C)c1Nc1ccnc(Nc2ccc(C#N)cc2)n1", "tested on": "SUNE1", "assay": "cell growth or viability, MTT", "conditions": "48 h", "endpoint": "IC50", "result": "19.1 µM"}
{"SMILES": "COc1cccc(/C=N/N2C(=O)c3ccccc3NC2c2cccc(OC)c2O)c1O (stereo not shown)", "tested on": "Mycolicibacterium smegmatis", "assay": "microbial growth, broth dilution", "test system": "ATCC700084", "conditions": "72 h", "endpoint": "MIC", "result": "> 256 µg/mL"}
{"SMILES": "COc1cc2nc(N3CCN(C(=O)C4COc5ccccc5O4)CC3)nc(N)c2cc1OC (stereo not shown)", "tested on": "SUNE1", "assay": "cell growth or viability, MTT", "conditions": "48 h", "endpoint": "IC50", "result": "8.89 µM"}
{"SMILES": "CC(=O)N1N=C(c2ccc(NS(=O)(=O)c3ccc4oc(=O)ccc4c3)cc2)CC1c1ccc(Br)cc1 (stereo not shown)", "tested on": "Toxoplasma gondii", "assay": "parasite growth, fluorescence", "test system": "HS27", "conditions": "96 h, intracellular", "endpoint": "IC50", "result": "< 3.91 µg/mL"}
